From ChEMBL document CHEMBL1149473, “Anti-AIDS agents 69. Moronic acid and other triterpene derivatives as novel potent anti-HIV agents” (J Med Chem, 2006) come the findings set out here.

pEC50, pIC50: −log10 of the molar value. Active and inactive are the calls of the source. The calls are words filed in the database; no cut-off is given here.

Series [1] can be described thus: Therapeutic index, IC50 for H9/EC50 for HIV 3B. Particulars: human, H9 cells; read-out: Ratio IC50/EC50. It is filed as cell-based. In short, it runs like this: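 Therapeutic index is IC50 divided by EC50. IC50 is the XTT toxicity in mock-infected H9 cells. EC50 is the 50% suppression of p24 in HIV-1 IIIB-infected H9 cells at day 6.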
Series [2] concerns H9. The series is described as follows: Antiviral activity against HIV1 3B in H9 lymphocytes. It is filed as functional, cell-based. Particulars: for pEC50: Homo sapiens. The method in brief: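 HIV-1 IIIB isolate (125 TCID50) added to H9 cells at 3 × 10⁵ cells/mL in RPMI 1640 with 10% fetal calf serum and L-glutamine, 37 °C, 5% CO2. Media replaced on days 1 and 4 postinfection. Supernatant p24 antigen capture on day 6. EC50 = concentration suppressing replication by 50%. AZT run as positive control each experiment.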

A short description of series [3]: Cytotoxicity against COS-TZM fused cells. The series is classed as functional, cell-based. The method in brief: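 Cytotoxicity was determined as IC50 in a one-day assay, matching the fusion assay duration. The highest concentration tested was 10 µg/mL.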
Series [4] can be described thus: Inhibition of membrane fusion between HIV1 NL4-3 envelope gene expressing COS cells and TZM cells. It is filed as functional, cell-based. In short, it runs like this: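 COS cells were electroporated with pSRHS carrying the HIV-1 NL4-3 envelope genes (2 µg per 10⁶ cells, 950 µF, 150 V) and cultured 1 day. They were then mixed with TZM cells (10⁴ COS : 10 × 10⁴ TZM) with compound at various concentrations, 37 °C, 24 h. Luciferase read-out. EC50 = 50% inhibition of envelope-mediated fusion.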

In series [5] the test system is H9. The series is described as follows: Cytotoxicity against human H9 lymphocytes. It is filed as functional, cell-based. The method in brief: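 Mock-infected H9 cells were treated in parallel with the antiviral plates under identical conditions, without virus, and were read by XTT on day 6. IC50 = concentration toxic to 50% of mock-infected cells.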
Series [6] in a line: Therapeutic index, IC50 for MT-4/EC50 for HIV1 NL4-3. The following applies: human, MT-4 cells.
Series [7] has as its system MT4. Description: Antiviral activity against HIV1 PI-R replication in human MT4 cells. The series is classed as functional, cell-based. The method in brief: (§1)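 MT4 cells were infected with HIV-1 at MOI 0.01 using the strain named in the line. NL4-3 is a T-cell adapted X4 wild-type virus. PI-R is M46I/L63P/V82T/I84V, resistant to multiple protease inhibitors. Supernatants were collected on day 4 postinfection for p24 ELISA. EC50 = concentration inhibiting replication by 50%.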

Series [8] relates to MT4. The series is described as follows: Antiviral activity against HIV1 NL4-3 replication in human MT4 cells. The series is classed as functional, cell-based. The following applies: NL4-3, MT4. The method in brief:
as §1

Series [9] deals with MT4. Description: Cytotoxicity against human MT4 cells at 5 uM. It is filed as functional, cell-based.
In series [10] the test system is MT4. The series is described as follows: Antiviral activity against HIV1 NL4-3 in MT4 cells. It is filed as functional, cell-based. The following applies: for pEC50: Homo sapiens, NL4-3, MT4. In short, it runs like this: as §1
Series [11] has as its system MT4. Description: Antiviral activity against HIV1 FHR2 replication in MT4 cells at 5 uM. It is filed as functional, cell-based.
Series [12] relates to MT4. Description: Cytotoxicity against human MT4 cells. The series is classed as functional, cell-based. The method in brief: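 Cytotoxicity was measured in MT4 cells and given as IC50, the concentration decreasing viable cell number by 50%.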
For series [13], the system named is MT4. The series is described as follows: Antiviral activity against HIV1 FHR2 replication in MT4 cells. The following applies: Homo sapiens. It is filed as functional, cell-based. In short, it runs like this:
as §1

With `C=C(C)[C@@H]1CC[C@]2(C(=O)O)CC[C@]3(C)[C@H](CC[C@@H]4[C@@]5(C)CC[C@H](OC(=O)CC(C)(C)C(=O)O)C(C)(C)[C@@H]5CC[C@]43C)[C@@H]12` [BEVIRIMAT], the selectivity ratio is above 6250 in series [1] and above 52 in [6]. Further, the pEC50 – broadly, the negative decadic logarithm of the EC50, by convention in mol/L – in the series with H9 [2] is 8.15; in series [4], below 4.77; with MT4 [7], 6.37; in the series with MT4 [8], 7.02; with MT4 [10], 7.02. The pIC50 (in general, −log10 of the IC50, conventionally taken in molar units) was below 4.77 in [3], below 4.37 with H9 [5] and below 5.30 in the series with MT4 [9]. The result with MT4 [11] was inactive.
With `CC1(C)CC[C@]2(C(=O)O)CC[C@]3(C)C(=CC[C@@H]4[C@@]5(C)CC[C@H](OC(=O)CC(C)(C)C(=O)O)C(C)(C)[C@@H]5CC[C@]43C)[C@@H]2C1`, the selectivity ratio is above 133 in series [1] and 2.4 in [6]. Also, the negative-log EC50 (pEC50) in the series on H9 [2] was 6.49; in the series with MT4 [10] it was 5.08. Further, the pIC50 in the series on H9 [5] is below 4.37; with MT4 [12], 4.69.
Consider `C=C(C)[C@@H]1CC[C@]2(C)CC[C@]3(C)[C@H](CC[C@@H]4[C@@]5(C)CC[C@H](OC(=O)CC(C)(C)C(=O)O)C(C)(C)[C@@H]5CC[C@]43C)[C@@H]12`, for which the selectivity ratio in series [1] was above 17.2; in series [6], above 1.7. The values for the pEC50 in the series on H9 [2] and in the series with MT4 [10] were 5.59 and 4.67, respectively. Also, the negative logarithm of the IC50 (pIC50) in the series with H9 [5] is below 4.35; with MT4 [12], below 4.44.
As for `C[C@H]1[C@H](C)CC[C@]2(C(=O)O)CC[C@]3(C)C(=CC[C@@H]4[C@@]5(C)CC[C@H](OC(=O)CC(C)(C)CC(=O)O)C(C)(C)[C@@H]5CC[C@]43C)[C@H]12`, the selectivity ratio in series [1] worked out at 42. In the series on H9 [2], the pEC50 is 6.17. The molecule further showed a pIC50 with H9 [5] of 4.55. In addition, the outcome in the series on MT4 [10] was inactive.
`CC(C)(CC(=O)O)CC(=O)O[C@H]1CC[C@]2(C)[C@H]3CC=C4[C@@H]5CC(C)(C)CC[C@]5(C(=O)O)CC[C@@]4(C)[C@]3(C)CC[C@H]2C1(C)C`: the outcome with H9 [2] and in the series on MT4 [10] was inactive.
For `CC(C)C[C@@H](CO)NC(=O)[C@]12CCC(C)(C)C=C1[C@H]1CC[C@@H]3[C@@]4(C)CC[C@H](OC(=O)CC(C)(C)C(=O)O)C(C)(C)[C@@H]4CC[C@@]3(C)[C@]1(C)CC2`, the selectivity ratio was above 2500 in series [1] and 522 in series [6]. Also, the pEC50 with H9 [2] was 7.77; in series [4] it was 5.23; with MT4 [13], 5.56; with MT4 [7], 7.06; in the series with MT4 [8], 7.35; with MT4 [10], 7.35. Besides, the pIC50 was below 4.84 in [3], below 4.37 in the series on H9 [5] and 4.63 in the series on MT4 [12].
In the case of `C=C(C)[C@@H]1CC[C@]2(C(=O)NCCCCCCCCCCC(=O)O)CC[C@]3(C)[C@H](CC[C@@H]4[C@@]5(C)CC[C@H](OC(=O)CC(C)(C)C(=O)O)C(C)(C)[C@@H]5CC[C@]43C)[C@@H]12`, the negative logarithm of the IC50 (pIC50) with MT4 [12] is 4.96. The selectivity ratio in [6] stood at 1570. The molecule further gave a negative logarithm of the EC50 (pEC50) in the series with MT4 [10] of 8.15.
`CC1(C)C=C2[C@H]3CC[C@@H]4[C@@]5(C)CC[C@H](OC(=O)C(C)(C)CC(=O)O)C(C)(C)[C@@H]5CC[C@@]4(C)[C@]3(C)CC[C@@]2(C(=O)NCCCCCCCCCCC(=O)O)CC1`: the selectivity ratio in [1] was above 3.5. In the series on H9 [2], the pEC50 is 5.03. The negative logarithm of the IC50 (pIC50) in the series on H9 [5] was below 4.49. The result in the series on MT4 [10] was inactive.
For `C=C(C)[C@@H]1CC[C@]2(C(=O)NCCCCCCCC(=O)N[C@@H](CC(C)C)[C@H](O)CC(=O)O)CC[C@]3(C)[C@H](CC[C@@H]4[C@@]5(C)CC[C@H](O)C(C)(C)[C@@H]5CC[C@]43C)[C@@H]12`, in series [3], the pIC50 is below 4.88. In series [4], this molecule showed a pEC50 of 8.07.
On to `CC(C)C[C@H](NC(=O)[C@@]1(C)CC[C@]2(C)CC[C@]3(C)C(=CC(=O)[C@@H]4[C@@]5(C)CC[C@H](OC(=O)CC(C)(C)C(=O)O)C(C)(C)[C@@H]5CC[C@]43C)[C@@H]2C1)C(=O)O`, for which the outcome in the series with H9 [2] and in the series on MT4 [10] was inactive.
With `C=C(C)[C@@H]1CC[C@]2(C(=O)N[C@@H](CC(C)C)C(=O)O)CC[C@]3(C)[C@H](CC[C@@H]4[C@@]5(C)CC[C@H](OC(=O)CC(C)(C)C(=O)O)C(C)(C)[C@@H]5CC[C@]43C)[C@@H]12`, the pEC50 in the series on MT4 [13] is 7.30; in the series on MT4 [7], 8.22; with MT4 [8], 8.00; in the series on MT4 [10], 8.00. The molecule also gave a negative-log IC50 (pIC50) in the series with MT4 [12] of 4.91. The selectivity ratio in series [6] was above 1220.
Regarding `C[C@H]1[C@H](C)CC[C@]2(C(=O)O)CC[C@]3(C)C(=CC[C@@H]4[C@@]5(C)CC[C@H](OC(=O)CC(C)(C)C(=O)O)C(C)(C)[C@@H]5CC[C@]43C)[C@H]12`, the selectivity ratio in series [1] amounted to 360; in [6], 2.5. The values for the pEC50 in the series with H9 [2] and in the series on MT4 [10] were 7.10 and 5.08, respectively. Moreover, the pIC50 was 4.55 in the series with H9 [5] and 4.68 in the series with MT4 [12].
`CC1(C)C=C2[C@H]3CC[C@@H]4[C@@]5(C)CC[C@H](OC(=O)CC(C)(C)C(=O)O)C(C)(C)[C@@H]5CC[C@@]4(C)[C@]3(C)CC[C@@]2(C(=O)NCCCCCCCCCCC(=O)O)CC1`: the selectivity ratio stood at 3400 in series [1] and 177 in [6]. Further, the negative logarithm of the EC50 (pEC50) with H9 [2] is 8.15; in series [4] it was 5.28; with MT4 [10] it was 6.96. In addition, the pIC50 was below 4.89 in series [3], 4.62 in the series with H9 [5] and 4.71 in the series with MT4 [12].
Take `CC(C)(CC(=O)O[C@H]1CC[C@]2(C)[C@H]3C(=O)C=C4[C@@H]5C[C@@](C)(C(=O)O)CC[C@]5(C)CC[C@@]4(C)[C@]3(C)CC[C@H]2C1(C)C)C(=O)O`: the outcome in the series on H9 [2] and in the series with MT4 [10] was inactive.
Regarding `Cc1cn([C@H]2C[C@H](N=[N+]=[N-])[C@@H](CO)O2)c(=O)[nH]c1=O` [ZIDOVUDINE], the pEC50 was 7.72 with MT4 [13], 7.72 in the series on MT4 [7] and 7.89 with MT4 [8]. In addition, the pIC50 in the series with MT4 [12] was below 4.43.
Regarding `CC(C)C[C@H](NC(=O)[C@]12CCC(C)(C)C=C1[C@H]1CC[C@@H]3[C@@]4(C)CC[C@H](OC(=O)CC(C)(C)C(=O)O)C(C)(C)[C@@H]4CC[C@@]3(C)[C@]1(C)CC2)C(=O)O`, the selectivity ratio in series [1] was above 2740; in series [6] it was 2650. For the same molecule, the pEC50 was 7.81 in the series on H9 [2]; 5.45 in series [4]; 6.89 with MT4 [13]; 7.68 in the series with MT4 [7]; 8.07 with MT4 [8]; 8.07 in the series with MT4 [10]. Further, the pIC50 in series [3] is below 4.84; in the series with H9 [5], below 4.37; in the series with MT4 [12] it was 4.65.
